Measurements published in ChEMBL document CHEMBL4480399, “Identification of a Benzimidazolecarboxylic Acid Derivative (BAY 1316957) as a Potent and Selective Human Prostaglandin E2 Receptor Subtype 4 (hEP4-R) Antagonist for the Treatment of Endometriosis” (J Med Chem, 2019).
Values after ≈ are worked out from the molar mass of the structure shown. One block for each compound: values may come before it. Active and inactive are the calls of the source.

Columns and labels:
[1] = Lipophilicity, log D of the compound at pH 7.4; assay type: physicochemical; details: buffer
[2] = target: Prostaglandin E2 receptor EP4 subtype (Homo sapiens, UniProt P35408); assay: Antagonist activity at human EP4R assessed as inhibition of agonist-induced cAMP production by fluorescent cAMP tracer cAMP-d2 based FRET assay; assay type: functional
[3] = Kinetic solubility of the compound; assay type: physicochemical; details: read-out: Kinetic_solubility
[4] = Intrinsic clearance in Han Wistar rat hepatocytes assessed as blood clearance at 1 uM after 90 mins by LC-MS/MS analysis; assay type: ADME, cell-based, Hepatocyte
How it was run: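 Rat hepatocytes isolated with a Percoll gradient, viability by trypan blue; 1.0 × 10^6 viable cells/mL in WME + 5% FCS, compound at 1 µM, shaken at 580 rpm. Sampled 2–90 min into cold methanol; LC-MS/MS.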

[5] = Efflux ratio of apparent permeability in human Caco2 cells at 2 uM after 2 hrs by LC/MS/MS analysis; assay type: ADME, cell-based; details: Caco-2
How it was run: (§1)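 Caco-2 cells seeded at 4.5 x 10^4 per well on 0.4 µm inserts and grown 15 days. Assay in FCS-free Hepes-carbonate buffer pH 7.2, with TEER checked. Compound at 2 µM final added apically or basolaterally; both sides sampled before and after 2 h at 37 °C. Papp from peak areas; efflux ratio = Papp B-A / Papp A-B; recovery calculated.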

[6] = Apparent permeability from apical to basolateral side in human Caco2 cells at 2 uM after 2 hrs by LC/MS/MS analysis; assay type: ADME, cell-based; details: Caco-2; how it was run: as §1
[7] = target: Prostaglandin E2 receptor EP4 subtype (Mus musculus, UniProt P32240); assay: Antagonist activity at mouse EP4R assessed as inhibition of agonist-induced cAMP production by fluorescent cAMP tracer cAMP-d2 based FRET assay; assay type: functional
Rattus norvegicus = assay: Antinociceptive activity in Sprague-Dawley rat model of dmPGE2-induced pain behavior assessed as increase in paw withdrawal thresholds at 5 mg/kg, po pretreated 60 mins before dmPGE2 addition and measured after 30 mins post dmPGE2 injection; assay type: functional, organism-based
How it was run: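 Male Sprague-Dawley rats, 220–265 g. Compound suspended in 0.5% CMC and given orally; vehicle controls. At 60 min, 10 µg dmPGE2 in PBS injected into the plantar surface of the left hind paw. Electronic von Frey thresholds taken 30 min later, mean of 3 per paw, against day −1 baseline. Mean ±SD; Grubbs outlier test; 1-way ANOVA with Dunnett's test.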

[8] = Oral bioavailability in Wistar rat at 1 mg/kg by LC-MS/MS analysis; assay type: ADME, organism-based; details: in vivo
How it was run: (§2)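 Male Wistar rats dosed iv (0.3–1 mg/kg) or intragastrically (0.5–10 mg/kg) as solutions with solubilizers such as PEG400; cassette dosing of up to 3 compounds in some studies. Jugular blood taken 2 min to 24 h into Li-heparin tubes. Plasma precipitated with acetonitrile and run by LC-MS/MS. Non-compartmental PK analysis.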

[9] = Volume of distribution at steady state in Wistar rat at 1 mg/kg, po by LC-MS/MS analysis; assay type: ADME, organism-based; details: in vivo; how it was run: as §2
[10] = Half life in Wistar rat at 1 mg/kg, iv by LC-MS/MS analysis; assay type: ADME, organism-based; details: in vivo; how it was run: as §2
[11] = Volume of distribution at steady state in Wistar rat at 1 mg/kg, iv by LC-MS/MS analysis; assay type: ADME, organism-based; details: in vivo, read-out: Vdss; how it was run: as §2
[12] = Kinetic solubility of the compound at pH 6.5; assay type: physicochemical; details: buffer, read-out: Kinetic_solubility
[13] = Dose normalized AUC in Wistar rat at 1 mg/kg, po by LC-MS/MS analysis; assay type: ADME, organism-based; details: in vivo; how it was run: as §2
[14] = Blood clearance in Wistar rat at 1 mg/kg, po by LC-MS/MS analysis; assay type: ADME, organism-based; details: whole blood; how it was run: as §2
[15] = target: T1, UDP-glucuronosyltransferase 1A1 (Rattus norvegicus, UniProt Q64550); assay: Drug metabolism in rat hepatocytes assessed as UGT1A1-mediated acylglucuronide metabolite formation at 10 uM after 4 hrs by HPLC-UV and mass spectrometric analysis; assay type: ADME, cell-based
T1 sequence (Q64550 whole entry): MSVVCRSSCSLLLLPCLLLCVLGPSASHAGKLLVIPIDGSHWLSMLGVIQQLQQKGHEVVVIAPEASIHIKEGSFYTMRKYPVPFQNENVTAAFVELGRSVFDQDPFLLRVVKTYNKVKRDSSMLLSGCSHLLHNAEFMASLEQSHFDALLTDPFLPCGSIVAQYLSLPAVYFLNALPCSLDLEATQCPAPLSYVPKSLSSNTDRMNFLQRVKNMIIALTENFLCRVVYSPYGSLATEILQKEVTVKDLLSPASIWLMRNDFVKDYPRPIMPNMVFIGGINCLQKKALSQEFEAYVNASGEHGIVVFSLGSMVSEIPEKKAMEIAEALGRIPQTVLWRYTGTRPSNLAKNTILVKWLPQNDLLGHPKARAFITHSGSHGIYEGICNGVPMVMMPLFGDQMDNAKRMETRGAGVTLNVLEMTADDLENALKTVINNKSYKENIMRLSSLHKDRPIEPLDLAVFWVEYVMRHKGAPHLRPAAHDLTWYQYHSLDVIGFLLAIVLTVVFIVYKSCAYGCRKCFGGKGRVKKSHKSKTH

[16] = target: T2, UDP-glucuronosyltransferase 1A1 (Homo sapiens, UniProt P22309); assay: Drug metabolism in human hepatocytes assessed as UGT1A1-mediated acylglucuronide metabolite formation at 10 uM after 4 hrs by HPLC-UV and mass spectrometric analysis; assay type: ADME, cell-based
T2 sequence (P22309 whole entry): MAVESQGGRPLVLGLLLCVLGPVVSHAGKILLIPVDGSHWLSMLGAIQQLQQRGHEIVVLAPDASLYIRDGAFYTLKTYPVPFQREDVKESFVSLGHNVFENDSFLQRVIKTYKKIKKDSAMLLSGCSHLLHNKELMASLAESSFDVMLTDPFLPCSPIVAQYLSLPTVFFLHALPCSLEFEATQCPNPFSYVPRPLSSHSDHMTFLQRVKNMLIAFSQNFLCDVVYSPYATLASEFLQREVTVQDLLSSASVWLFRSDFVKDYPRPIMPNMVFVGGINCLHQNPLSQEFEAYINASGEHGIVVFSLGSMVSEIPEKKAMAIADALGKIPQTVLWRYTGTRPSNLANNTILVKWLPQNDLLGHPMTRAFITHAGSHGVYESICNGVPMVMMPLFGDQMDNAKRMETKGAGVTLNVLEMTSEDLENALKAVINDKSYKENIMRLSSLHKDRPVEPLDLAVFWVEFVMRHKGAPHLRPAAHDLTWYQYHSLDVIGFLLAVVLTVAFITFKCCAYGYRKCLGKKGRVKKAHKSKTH

[17] = Blood clearance in Wistar rat at 1 mg/kg, iv by LC-MS/MS analysis; assay type: ADME, organism-based; details: whole blood; how it was run: as §2

Prostaglandin E2 receptor EP4 subtype (Homo sapiens, UniProt P35408), sequence (P35408 whole entry): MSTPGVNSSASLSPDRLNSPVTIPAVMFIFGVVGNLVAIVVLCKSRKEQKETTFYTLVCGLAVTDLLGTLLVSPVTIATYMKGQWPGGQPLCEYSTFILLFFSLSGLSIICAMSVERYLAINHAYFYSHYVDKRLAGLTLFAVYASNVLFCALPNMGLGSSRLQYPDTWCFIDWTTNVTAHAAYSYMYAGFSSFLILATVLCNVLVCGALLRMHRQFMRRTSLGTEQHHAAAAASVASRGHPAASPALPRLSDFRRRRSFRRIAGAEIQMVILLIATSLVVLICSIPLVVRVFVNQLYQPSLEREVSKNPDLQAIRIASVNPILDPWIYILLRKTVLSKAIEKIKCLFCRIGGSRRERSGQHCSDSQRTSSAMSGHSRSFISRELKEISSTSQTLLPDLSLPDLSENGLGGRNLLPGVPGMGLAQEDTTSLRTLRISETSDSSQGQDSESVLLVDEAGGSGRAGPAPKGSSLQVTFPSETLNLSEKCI
Prostaglandin E2 receptor EP4 subtype (Mus musculus, UniProt P32240), sequence (P32240 whole entry): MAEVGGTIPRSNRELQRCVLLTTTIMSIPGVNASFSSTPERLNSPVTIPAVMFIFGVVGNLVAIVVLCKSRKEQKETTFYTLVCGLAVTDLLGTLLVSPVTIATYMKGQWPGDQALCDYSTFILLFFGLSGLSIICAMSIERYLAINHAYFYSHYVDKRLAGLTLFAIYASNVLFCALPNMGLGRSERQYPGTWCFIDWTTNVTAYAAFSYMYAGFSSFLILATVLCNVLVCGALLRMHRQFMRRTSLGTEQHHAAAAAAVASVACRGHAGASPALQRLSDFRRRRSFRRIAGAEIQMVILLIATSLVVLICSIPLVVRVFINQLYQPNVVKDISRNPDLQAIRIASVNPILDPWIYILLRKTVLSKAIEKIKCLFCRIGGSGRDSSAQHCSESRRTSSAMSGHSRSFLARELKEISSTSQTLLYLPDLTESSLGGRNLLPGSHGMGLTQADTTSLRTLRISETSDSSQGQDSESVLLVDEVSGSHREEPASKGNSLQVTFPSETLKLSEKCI

- logD [1]: 4.1
- IC50 [2]: 286 nM
- solubility kinetic [3]: < 0.1 µg/mL
Structure (SMILES): CCn1c2ccccc2c2cc(-c3nc4cc(C(=O)NC)ccc4n3CC3CC3)ccc21

- IC50 [2]: 148 nM
Structure (SMILES): CCn1c2ccccc2c2cc(-c3nc4cc(C(=O)NS(=O)(=O)N(C)C)ccc4n3CCOC)ccc21

- IC50 [2]: 65.5 nM
Structure (SMILES): CCn1c2ccc(-c3nc4c(C)c(C(=O)O)ccc4n3CCOC)cc2c2c(Cl)cccc21

- IC50 [2]: 222 nM
Structure (SMILES): CCn1c2ccccc2c2cc(-c3nc4cc(S(=O)(=O)O)ccc4n3CCOC)ccc21

- IC50 [2]: 17.4 nM
Structure (SMILES): CCn1c2ccc(-c3nc4c(C)c(C(=O)O)ccc4n3CCOC)cc2c2cc(C(F)(F)F)ccc21

- IC50 [2]: 15.9 nM
Structure (SMILES): CCn1c2ccccc2c2cc(-c3nc4c(Cl)c(C(=O)O)ccc4n3CCOC)ccc21

- IC50 [2]: 751 nM
Structure (SMILES): CCn1c2ccccc2c2cc(-c3nc4cc(C(=O)O)c(Cl)cc4n3CCOC)ccc21

- IC50 [2]: 6.8 nM
Structure (SMILES): CCn1c2ccccc2c2cc(-c3nc4cc(-c5nnn[nH]5)ccc4n3CCOC)ccc21

- IC50 [2]: 4.3 nM
Structure (SMILES): CCn1c2ccccc2c2cc(-c3nc4c(F)c(C(=O)O)ccc4n3CCOC)ccc21

- IC50 [2]: 4.2 nM
Structure (SMILES): CCn1c2ccc(-c3nc4c(C)c(C(=O)O)ccc4n3CCOC)cc2c2cccc(C)c21

- IC50 [2]: 3120 nM
Structure (SMILES): CCn1c2ccccc2c2cc(-c3nc4cc(C(=O)O)ccc4n3-c3ccccc3)ccc21

- IC50 [7]: 81 nM
- IC50 [2]: 4.7 nM
Structure (SMILES): CCn1c2ccccc2c2cc(-c3nc4cc(C(=O)O)ccc4n3CCOC)ccc21

Continued, compound first:

Structure (SMILES): CCn1c2ccccc2c2cc(-c3nc4cc(C(=O)O)c(F)cc4n3CCOC)ccc21
- IC50 [2]: 34.6 nM

Structure (SMILES): CCn1c2ccccc2c2cc(-c3nc4cc(-c5n[nH]c(=O)o5)ccc4n3CCOC)ccc21
- CLhep predicted at […], 1 µM [4]: 30 mL/min/kg
- efflux ratio at 2 h, 2 µM [5]: 0.9
- Papp A→B at 2 h, 2 µM [6]: 1.24 ×10⁻⁶ cm/s

Structure (SMILES): CCn1c2ccccc2c2cc(-c3nc4cc(C(=O)O)ccc4n3CC3CC3)ccc21
- logD [1]: 3
- IC50 [7]: 113 nM
- IC50 [2]: 12.8 nM
- solubility kinetic [3]: 3.2 µg/mL (≈ 7.81 µM)

Structure (SMILES): CCn1c2ccc(C)cc2c2cc(-c3nc4c(C)c(C(=O)O)ccc4n3CCOC)ccc21
- Activity (Rattus norvegicus): Active

Structure (SMILES): CCn1c2ccc(Cl)cc2c2cc(-c3nc4c(C)c(C(=O)O)ccc4n3CCOC)ccc21
- CLhep predicted at […], 1 µM [4]: 10 mL/min/kg
- efflux ratio at 2 h, 2 µM [5]: 0.5
- IC50 [2]: 4.4 nM
- Papp A→B at 2 h, 2 µM [6]: 20.8 ×10⁻⁶ cm/s

Structure (SMILES): Cn1c2ccccc2c2cc(-c3nc4cc(C(=O)O)ccc4n3CC3CC3)ccc21
- IC50 [2]: 34.2 nM

Structure (SMILES): CCn1c2ccccc2c2cc(-c3nc4c(C)c(C(=O)O)ccc4n3CCOC)ccc21
- bioavailability [8]: 92%
- Vdss [9]: 0.36 L/kg
- half-life [10]: 4.9 h
- CLhep predicted at […], 1 µM [4]: 1.67 to 2.5 mL/min/kg
- efflux ratio at 2 h, 2 µM [5]: 1.1
- Vd [11]: 0.36 L/kg
- IC50 [2]: 24.7 nM
- solubility kinetic [12]: 150 µg/mL (≈ 351 µM)
- AUC/dose [13]: 20 kg·h/L
- CL/F [14]: 1 mL/min/kg
- Papp A→B at 2 h, 2 µM [6]: 13.5 ×10⁻⁶ cm/s
- Drug metabolism [15]: Metabolite_Detected
- Drug metabolism [16]: Metabolite_Detected
- clearance [17]: 1 mL/min/kg

Structure (SMILES): CCn1c2ccccc2c2cc(-c3nc4ccc(C(=O)O)cc4n3CCOC)ccc21
- IC50 [2]: 1420 nM

Structure (SMILES): CCn1c2ccccc2c2cc(-c3nc4cc(C(=O)O)ccc4n3C)ccc21
- IC50 [2]: 166 nM

Structure (SMILES): CCn1c2ccccc2c2cc(-c3nc4cc(C(=O)NS(C)(=O)=O)ccc4n3CCOC)ccc21
- CLhep predicted at […], 1 µM [4]: 26.7 mL/min/kg

Structure (SMILES): CCn1c2ccc(-c3nc4c(C)c(C(=O)O)ccc4n3CCOC)cc2c2c(C)cccc21
- IC50 [2]: 54.6 nM

Structure (SMILES): CCn1c2ccccc2c2cc(-c3nc4cc(-c5noc(=O)[nH]5)ccc4n3CCOC)ccc21
- CLhep predicted at […], 1 µM [4]: 11.7 mL/min/kg
- efflux ratio at 2 h, 2 µM [5]: 3.3
- IC50 [2]: 6.1 nM
- Papp A→B at 2 h, 2 µM [6]: 2.63 ×10⁻⁶ cm/s

Structure (SMILES): CCn1c2ccccc2c2cc(-c3nc4cc(C(=O)O)ccc4n3CC3CCO3)ccc21 (stereo not drawn)
- IC50 [2]: 51.5 nM

Structure (SMILES): CCn1c2ccc(OC(F)(F)F)cc2c2cc(-c3nc4c(C)c(C(=O)O)ccc4n3CCOC)ccc21
- IC50 [2]: 366 nM
